In ChEMBL document CHEMBL1121884, “Piperazinylquinoxalines with central serotoninmimetic activity” (1981):

Assays:
Assay type in all cases: functional
Rattus norvegicus [1] = test: Serotonin neuronal reuptake blocking activity was determined by the antagonism of the head twitch response induced in rats with p-chloromethamphetamine (PCMA) after 9 mg/kg of ip administration; conditions: route intraperitoneal
Procedure, shortened: (§1)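 Female Sprague-Dawley rats (150-250 g) dosed ip with compound (1% methylcellulose vehicle, dose as base weight), then p-chloromethamphetamine 6.0 mg/kg ip 1 h later; head twitches observed 30 min after PCMA; scored as rats not twitching; usually six rats per dose; ED50 = dose antagonizing PCMA head twitch in 50% of animals, with 95% confidence limits.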

Rattus norvegicus [2] = test: Ability to elicit head twitches in rats a response characteristic of a serotonin mimetic action in the central nervous system was measured after 1 mg/kg of ip administration; conditions: route intraperitoneal
Procedure, shortened: (§2)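 Female Sprague-Dawley rats (150-250 g), compound given ip in 1% methylcellulose vehicle, dose as base weight; quantal scoring of rats showing at least one head twitch during a 2-min observation beginning 30 min after dosing; usually six rats per dose level; vehicle controls run.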

Rattus norvegicus [3] = test: Serotonin neuronal reuptake blocking activity was determined by the antagonism of the head twitch response induced by treatment of rats with p-chloromethamphetamine (PCMA) after 3 mg/kg of ip administration; conditions: route intraperitoneal; procedure, shortened: as §1
Rattus norvegicus [4] = test: Ability to elicit head twitches in rats a response characteristic of a serotonin mimetic action in the central nervous system was measured after 3 mg/kg of ip administration; conditions: route intraperitoneal; procedure, shortened: as §2
Rattus norvegicus [5] = test: Serotonin neuronal reuptake blocking activity was determined by the antagonism of the head twitch response induced by treatment of rats with p-chloromethamphetamine (PCMA) after 1 mg/kg of ip administration; conditions: route intraperitoneal; procedure, shortened: as §1
Rattus norvegicus [6] = test: Ability to elicit head twitches in rats a response characteristic of a serotonin mimetic action in the central nervous system after 9 mg/kg of ip administration; conditions: route intraperitoneal; procedure, shortened: as §2
Rattus norvegicus [7] = test: Ability to elicit head twitches in rats a response characteristic of a serotonin mimetic action in the central nervous system was measured after 2.0 mg/kg of ip administration; conditions: route intraperitoneal; procedure, shortened: as §2
Rattus norvegicus [8] = test: Ability to elicit head twitches in rats a response characteristic of a serotonin mimetic action in the central nervous system after 6.0 mg/kg of ip administration; conditions: route intraperitoneal; procedure, shortened: as §2
Rattus norvegicus [9] = test: Serotonin neuronal reuptake blocking activity was determined by the antagonism of the head twitch response induced by treatment of rats with p-chloromethamphetamine (PCMA) after 2 mg/kg of ip administration; conditions: route intraperitoneal; procedure, shortened: as §1
Rattus norvegicus [10] = test: Ability to elicit head twitches in rats a response characteristic of a serotonin mimetic action in the central nervous system was measured after 0.67 mg/kg of ip administration; conditions: route intraperitoneal; procedure, shortened: as §2
Rattus norvegicus [11] = test: Serotonin neuronal reuptake blocking activity was determined by the antagonism of the head twitch response induced in rats with p-chloromethamphetamine (PCMA) after 6.0 mg/kg of ip administration; conditions: route intraperitoneal; procedure, shortened: as §1
Rattus norvegicus [12] = test: Serotonin neuronal reuptake blocking activity was determined by the antagonism of the head twitch response induced by treatment of rats with p-chloromethamphetamine (PCMA) after 0.67 mg/kg of ip administration; conditions: route intraperitoneal; procedure, shortened: as §1
[13] = target: T1, Serotonin (5-HT) receptor (Rattus norvegicus) (UniProt P35563+P35365+P32305+P31388+Q9JJ16+P28564+P30994+Q62758+P08909+P14842+P30940+P35364+P19327+P28565); test: (§3) Ability to elicit head twitches in rats (a serotonin mimetic response); parameters: concentration or dose not given beside the values; procedure, shortened: as §2
[14] = target: T1, Serotonin (5-HT) receptor (Rattus norvegicus); test: as §3; parameters: concentration or dose not given beside the values; procedure, shortened: as §2; remark: listed apart in the source
[15] = target: Sodium-dependent serotonin transporter (Rattus norvegicus) (UniProt P31652); test: (§4) Serotonin neuronal reuptake blocking activity was determined by the antagonism of the head twitch response induced by treatment of rats; parameters: concentration or dose not given beside the values; procedure, shortened: as §1
Sequence of Sodium-dependent serotonin transporter (Rattus norvegicus) (P31652 whole entry): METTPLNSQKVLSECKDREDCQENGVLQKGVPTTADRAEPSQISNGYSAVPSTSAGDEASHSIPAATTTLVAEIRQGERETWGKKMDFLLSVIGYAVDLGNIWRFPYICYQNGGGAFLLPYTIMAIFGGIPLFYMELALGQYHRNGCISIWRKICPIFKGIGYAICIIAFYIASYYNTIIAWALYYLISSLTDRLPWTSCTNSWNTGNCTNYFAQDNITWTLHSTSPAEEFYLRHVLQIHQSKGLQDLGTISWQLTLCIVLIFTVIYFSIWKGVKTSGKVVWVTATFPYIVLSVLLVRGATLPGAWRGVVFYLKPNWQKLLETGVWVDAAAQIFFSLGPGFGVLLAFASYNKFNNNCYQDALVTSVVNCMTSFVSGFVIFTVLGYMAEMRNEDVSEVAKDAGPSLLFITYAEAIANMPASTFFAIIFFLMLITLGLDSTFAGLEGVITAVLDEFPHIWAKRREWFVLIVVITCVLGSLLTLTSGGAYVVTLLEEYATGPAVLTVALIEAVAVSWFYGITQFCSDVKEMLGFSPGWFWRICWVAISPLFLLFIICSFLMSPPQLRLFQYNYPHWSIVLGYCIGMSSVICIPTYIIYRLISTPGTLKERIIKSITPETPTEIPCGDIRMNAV

[16] = target: T1, Serotonin (5-HT) receptor (Rattus norvegicus); test: as §3; parameters: concentration or dose not given beside the values; procedure, shortened: as §2; remark: listed apart in the source
[17] = target: Sodium-dependent serotonin transporter (Rattus norvegicus) (UniProt P31652); test: Serotonin neuronal reuptake blocking activity was determined by the antagonism of the head twitch response induced in rats; parameters: concentration or dose not given beside the values; procedure, shortened: as §1
Rattus norvegicus [18] = species: Rattus norvegicus; test: ED50 value expresses the inhibition of serotonin reuptake in rat.; conditions: Rattus norvegicus; procedure, shortened: as §1
[19] = target: Sodium-dependent serotonin transporter (Rattus norvegicus) (UniProt P31652); test: as §4; parameters: concentration or dose not given beside the values; procedure, shortened: as §1; remark: listed apart in the source
Rattus norvegicus [20] = test: Serotonin neuronal reuptake blocking activity was determined by the antagonism of the head twitch response induced in rats with p-chloromethamphetamine (PCMA) after 40 mg/kg of ip administration; conditions: route intraperitoneal
Procedure, shortened: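 Female Sprague-Dawley rats (150-250 g) dosed ip with compound in 1% methylcellulose vehicle. p-Chloromethamphetamine 6.0 mg/kg ip was given 1 h later, and head movements were observed 30 min after that. Scored as number of rats not showing head twitches. Six rats per dose unless otherwise noted. Doses expressed as base weight.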

Rattus norvegicus [21] = test: Serotonin neuronal reuptake blocking activity was determined by the antagonism of the head twitch response induced by treatment of rats with p-chloromethamphetamine (PCMA) after 4 mg/kg of ip administration; conditions: route intraperitoneal; procedure, shortened: as §1
Rattus norvegicus [22] = test: Serotonin neuronal reuptake blocking activity was determined by the antagonism of the head twitch response induced by treatment of rats with p-chloromethamphetamine (PCMA) after 0.4 mg/kg of ip administration; conditions: route intraperitoneal; procedure, shortened: as §1
Rattus norvegicus [23] = test: Ability to elicit head twitches in rats a response characteristic of a serotonin mimetic action in the central nervous system was measured after 5 mg/kg of ip administration; conditions: route intraperitoneal; procedure, shortened: as §2
Rattus norvegicus [24] = test: Ability to elicit head twitches in rats a response characteristic of a serotonin mimetic action in the central nervous system was measured after 1.2 mg/kg of ip administration; conditions: route intraperitoneal; procedure, shortened: as §2
Rattus norvegicus [25] = test: Ability to elicit head twitches in rats a response characteristic of a serotonin mimetic action in the central nervous system after 20 mg/kg of ip administration; conditions: route intraperitoneal; procedure, shortened: as §2
Rattus norvegicus [26] = test: Serotonin neuronal reuptake blocking activity was determined by the antagonism of the head twitch response induced by treatment of rats with p-chloromethamphetamine (PCMA) after 0.4 mg/kg of ip administration; 1/12; conditions: route intraperitoneal; procedure, shortened: as §1
Rattus norvegicus [27] = test: Ability to elicit head twitches in rats a response characteristic of a serotonin mimetic action in the central nervous system after 40 mg/kg of ip administration; 0/12; conditions: route intraperitoneal; procedure, shortened: as §2
Rattus norvegicus [28] = test: Ability to elicit head twitches in rats a response characteristic of a serotonin mimetic action in the central nervous system was measured after 4 mg/kg of ip administration; 4/12; conditions: route intraperitoneal; procedure, shortened: as §2
Rattus norvegicus [29] = test: Ability to elicit head twitches in rats a response characteristic of a serotonin mimetic action in the central nervous system was measured after 0.4 mg/kg of ip administration; 0/12; conditions: route intraperitoneal; procedure, shortened: as §2
Rattus norvegicus [30] = test: Serotonin neuronal reuptake blocking activity was determined by the antagonism of the head twitch response induced in rats with p-chloromethamphetamine (PCMA) after 40 mg/kg of ip administration; 8/12; conditions: route intraperitoneal; procedure, shortened: as §1
Rattus norvegicus [31] = test: Serotonin neuronal reuptake blocking activity was determined by the antagonism of the head twitch response induced by treatment of rats with p-chloromethamphetamine (PCMA) after 4 mg/kg of ip administration; 2/12; conditions: route intraperitoneal; procedure, shortened: as §1
Rattus norvegicus [32] = test: Ability to elicit head twitches in rats a response characteristic of a serotonin mimetic action in the central nervous system after 6 mg/kg of ip administration; conditions: route intraperitoneal; procedure, shortened: as §2
Rattus norvegicus [33] = test: Ability to elicit head twitches in rats a response characteristic of a serotonin mimetic action in the central nervous system was measured after 2 mg/kg of ip administration; conditions: route intraperitoneal; procedure, shortened: as §2
Rattus norvegicus [34] = test: Serotonin neuronal reuptake blocking activity was determined by the antagonism of the head twitch response induced in rats with p-chloromethamphetamine (PCMA) after 6 mg/kg of ip administration; conditions: route intraperitoneal; procedure, shortened: as §1

Question: What does the source list for `Cc1cccc2nc(N3CCNCC3)cnc12.Cl`?
Answer: PCMA antagonism (Rattus norvegicus [1]): 1; Activity (Rattus norvegicus [2]): 0; PCMA antagonism (Rattus norvegicus [3]): 1; Activity (Rattus norvegicus [4]): 4; PCMA antagonism (Rattus norvegicus [5]): 0; Activity (Rattus norvegicus [6]): 5

Question: For `Cl.O=[N+]([O-])c1ccc2ncc(N3CCNCC3)nc2c1`, which Activity (Rattus norvegicus [7]) is on record?
Answer: 0

Question: And the Activity (Rattus norvegicus [8])?
Answer: 0

Question: What about the PCMA antagonism (Rattus norvegicus [9]) of the same molecule?
Answer: 5

Question: And the Activity (Rattus norvegicus [10])?
Answer: 1

Question: And the PCMA antagonism (Rattus norvegicus [11])?
Answer: 4

Question: And the PCMA antagonism (Rattus norvegicus [12])?
Answer: 2

Question: What does the source list for `Cl.Clc1ccc2nc(N3CCNCC3)cnc2c1`?
Answer: Activity [13]: 2; Activity [14]: 0; PCMA antagonism [15]: 6; Activity [16]: 1; PCMA antagonism [17]: 6; ED50 (Rattus norvegicus [18]): 0.5 mg/kg; PCMA antagonism [19]: 4

Question: Which results are given for `Cl.FC(F)(F)c1ccc2nc(N3CCNCC3)c(Sc3ccccc3)nc2c1`?
Answer: PCMA antagonism (Rattus norvegicus [20]): 0; Activity [13]: 0; Activity [14]: 2; PCMA antagonism [15]: 0; Activity [16]: 2; PCMA antagonism [19]: 1

Question: For `Cl.ON1CCN(c2cnc3ccccc3n2)CC1`, which Activity (Rattus norvegicus [2]) is on record?
Answer: 2

Question: What about the Activity (Rattus norvegicus [4]) of the same molecule?
Answer: 2

Question: And the Activity (Rattus norvegicus [6])?
Answer: 4

Question: Which Activity [13] does the source give for `Nc1ccc2nc(N3CCNCC3)cnc2c1` here?
Answer: 0

Question: And the Activity [14]?
Answer: 2

Question: And the Activity [16]?
Answer: 1

Question: What about the PCMA antagonism (Rattus norvegicus [21]) of the same molecule?
Answer: 4

Question: And the PCMA antagonism (Rattus norvegicus [22])?
Answer: 2

Question: What about the PCMA antagonism [17] of the same molecule?
Answer: 3

Question: How did the Activity (Rattus norvegicus [23]) turn out when `Cl.Clc1nc2ccccc2nc1N1CCNCC1` was run?
Answer: 3

Question: What about the Activity (Rattus norvegicus [24]) of the same molecule?
Answer: 2

Question: What about the Activity (Rattus norvegicus [25]) of the same molecule?
Answer: 1

Question: For `Cc1ccc2nc(N3CCNCC3)cnc2c1.Cl`, which PCMA antagonism (Rattus norvegicus [26]) is on record?
Answer: 1

Question: And the Activity (Rattus norvegicus [27])?
Answer: 0

Question: And the Activity (Rattus norvegicus [28])?
Answer: 4

Question: What about the Activity (Rattus norvegicus [29]) of the same molecule?
Answer: 0

Question: What about the PCMA antagonism (Rattus norvegicus [30]) of the same molecule?
Answer: 8

Question: What about the PCMA antagonism (Rattus norvegicus [31]) of the same molecule?
Answer: 2

Question: For `Brc1ccc2nc(N3CCNCC3)cnc2c1.Cl`, which Activity (Rattus norvegicus [32]) is on record?
Answer: 2

Question: What about the PCMA antagonism (Rattus norvegicus [9]) of the same molecule?
Answer: 3

Question: What about the Activity (Rattus norvegicus [33]) of the same molecule?
Answer: 4

Question: And the Activity (Rattus norvegicus [10])?
Answer: 0

Question: And the PCMA antagonism (Rattus norvegicus [34])?
Answer: 2

Question: And the PCMA antagonism (Rattus norvegicus [12])?
Answer: 2
